One may read the IC50 as the concentration that gives 50% inhibition. Read a high IC50 as lower potency. What is called half-life is the time needed for the level to fall by half in the phase considered. A lower half-life goes with fast loss. For orientation: Tmax means the time at which the peak concentration occurs. One may read the Cmax as the maximum level reached in the sampled fluid or tissue. The term AUC(0-inf) denotes total exposure, with the tail of the curve extrapolated. The low end stands for less exposure, the high end for more exposure.

The source of these data is ChEMBL document CHEMBL4837207, “Discovery of pyrrolo[2,3-d]pyrimidine derivatives as potent Axl inhibitors: Design, synthesis and biological evaluation” (Eur J Med Chem, 2021).

The target of data set [1] is T1, Tyrosine-protein kinase receptor UFO (Homo sapiens, UniProt P30530).
T1 sequence (P30530 whole entry): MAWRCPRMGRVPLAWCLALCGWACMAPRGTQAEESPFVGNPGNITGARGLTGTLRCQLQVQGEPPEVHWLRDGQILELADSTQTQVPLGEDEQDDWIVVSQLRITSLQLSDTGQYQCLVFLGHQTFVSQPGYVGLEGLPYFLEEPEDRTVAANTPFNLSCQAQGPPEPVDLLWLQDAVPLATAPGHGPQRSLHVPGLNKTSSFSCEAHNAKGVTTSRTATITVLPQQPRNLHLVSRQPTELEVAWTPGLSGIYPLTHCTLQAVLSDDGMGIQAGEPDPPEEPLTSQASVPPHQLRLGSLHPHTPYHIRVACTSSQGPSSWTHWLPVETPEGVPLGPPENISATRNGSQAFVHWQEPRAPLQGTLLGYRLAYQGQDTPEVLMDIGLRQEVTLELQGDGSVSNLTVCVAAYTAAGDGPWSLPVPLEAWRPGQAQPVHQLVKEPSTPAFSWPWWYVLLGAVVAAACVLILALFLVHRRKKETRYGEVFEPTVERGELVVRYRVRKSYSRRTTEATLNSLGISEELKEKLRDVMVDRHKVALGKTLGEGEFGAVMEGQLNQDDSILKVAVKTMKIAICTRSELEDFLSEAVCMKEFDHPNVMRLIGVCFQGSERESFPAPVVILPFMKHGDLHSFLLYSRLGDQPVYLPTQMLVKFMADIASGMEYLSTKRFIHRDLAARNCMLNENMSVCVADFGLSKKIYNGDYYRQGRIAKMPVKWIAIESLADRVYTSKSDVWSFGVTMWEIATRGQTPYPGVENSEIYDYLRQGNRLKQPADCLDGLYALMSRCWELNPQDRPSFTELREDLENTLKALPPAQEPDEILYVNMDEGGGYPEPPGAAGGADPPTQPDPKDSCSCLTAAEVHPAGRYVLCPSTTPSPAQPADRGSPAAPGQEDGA
The data set is described as follows: Inhibition of AXL (unknown origin) by ELISA.

The next data set deals with MKN-45. Briefly: Antiproliferative activity against human MKN-45 cells incubated for 72 hrs. The format is functional, cell-based. The settings on record: MKN-45, 72 h. The method in brief:
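MKN-45 cells (MET-amplified gastric carcinoma) grown in the supplier-recommended medium and serum, seeded at low density and treated the next day across a concentration range for 72 h. Proliferation read by SRB or CCK-8. IC50 obtained from a four-parameter concentration-response fit; mean ± SD of two independent assays.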

Data set [2] deals with Hepatocyte growth factor receptor (Homo sapiens, UniProt P08581). The data set is described as follows: Inhibition of c-MET (unknown origin) by ELISA. (In an ELISA, binding on a coated surface is turned into a signal by an enzyme label.)
A further data set relates to BaF3. Briefly: Antiproliferative activity against mouse BaF3 stably expressing human TEL-AXL incubated for 72 hrs. The settings on record: BaF3, 72 h. The format is functional, cell-based.
A short description of data set [3]: Half life in Sprague-Dawley rat at 3 mg/kg, po via gavage measured up to 24 hrs by LC-MS analysis. Type of data set: ADME, organism-based. The following applies: in vivo. The method in brief:
(§1)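 Male Sprague-Dawley rats (n = 3) dosed once by oral gavage at 3 mg/kg as a solution in 5% DMSO/95% (0.5% CMC-Na). Blood sampled at 0.25, 0.5, 1, 2, 4, 6, 8 and 24 h, kept on wet ice, serum separated by centrifugation and stored at -20 °C. Serum levels measured by LC-MS/MS; parameters reported as means.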

The nature of data set [4]: Tmax in Sprague-Dawley rat at 3 mg/kg, po via gavage measured up to 24 hrs by LC-MS analysis. The format is ADME, organism-based. The following applies: in vivo. The method in brief: as §1
A short description of data set [5]: Cmax in Sprague-Dawley rat at 3 mg/kg, po via gavage measured up to 24 hrs by LC-MS analysis. The following applies: in vivo. The format is ADME, organism-based. Details: route oral, dose 3 mg/kg, time <=24. The gist of the method: as §1
Data set [6] can be described thus: AUC (0 to infinity) in Sprague-Dawley rat at 3 mg/kg, po via gavage measured up to 24 hrs by LC-MS analysis. Type of data set: ADME, organism-based. Details: route oral, dose 3 mg/kg, time <=24. The settings on record: in vivo. The method in brief: as §1

Sequence of Hepatocyte growth factor receptor (P08581 whole entry): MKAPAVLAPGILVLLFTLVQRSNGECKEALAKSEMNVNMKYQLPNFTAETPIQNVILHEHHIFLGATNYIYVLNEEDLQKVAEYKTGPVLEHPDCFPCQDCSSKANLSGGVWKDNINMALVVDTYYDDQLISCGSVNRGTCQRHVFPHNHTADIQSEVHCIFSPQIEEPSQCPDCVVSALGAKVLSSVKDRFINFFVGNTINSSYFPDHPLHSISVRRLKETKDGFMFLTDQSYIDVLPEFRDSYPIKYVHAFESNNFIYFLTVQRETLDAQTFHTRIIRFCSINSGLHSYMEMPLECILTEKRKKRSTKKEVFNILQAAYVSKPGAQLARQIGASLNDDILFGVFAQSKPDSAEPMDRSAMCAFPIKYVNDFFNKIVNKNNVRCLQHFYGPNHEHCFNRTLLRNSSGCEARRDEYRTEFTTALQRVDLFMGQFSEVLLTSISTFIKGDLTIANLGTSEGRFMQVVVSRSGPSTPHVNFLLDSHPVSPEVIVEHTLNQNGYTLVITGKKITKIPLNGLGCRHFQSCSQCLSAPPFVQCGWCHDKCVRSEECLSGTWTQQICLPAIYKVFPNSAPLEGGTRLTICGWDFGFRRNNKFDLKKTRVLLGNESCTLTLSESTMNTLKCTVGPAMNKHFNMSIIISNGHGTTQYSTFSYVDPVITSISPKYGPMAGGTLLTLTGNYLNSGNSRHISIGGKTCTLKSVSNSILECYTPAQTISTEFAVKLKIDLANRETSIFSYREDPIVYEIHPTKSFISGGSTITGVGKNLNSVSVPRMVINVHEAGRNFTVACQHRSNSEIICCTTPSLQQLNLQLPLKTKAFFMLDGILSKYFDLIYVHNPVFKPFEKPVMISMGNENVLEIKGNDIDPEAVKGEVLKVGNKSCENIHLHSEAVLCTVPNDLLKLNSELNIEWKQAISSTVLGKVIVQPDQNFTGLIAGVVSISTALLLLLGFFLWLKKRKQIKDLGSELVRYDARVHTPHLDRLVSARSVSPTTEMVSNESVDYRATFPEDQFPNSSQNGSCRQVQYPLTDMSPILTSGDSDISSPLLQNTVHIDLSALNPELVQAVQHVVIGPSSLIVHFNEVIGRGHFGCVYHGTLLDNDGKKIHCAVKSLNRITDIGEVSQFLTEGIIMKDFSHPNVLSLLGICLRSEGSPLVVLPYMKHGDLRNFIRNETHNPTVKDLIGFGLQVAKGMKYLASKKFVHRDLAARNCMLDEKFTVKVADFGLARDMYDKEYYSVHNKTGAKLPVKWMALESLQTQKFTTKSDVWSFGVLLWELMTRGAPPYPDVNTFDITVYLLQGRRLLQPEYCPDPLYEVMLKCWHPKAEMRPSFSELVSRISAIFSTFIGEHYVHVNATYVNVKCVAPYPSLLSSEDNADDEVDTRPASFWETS

With `CN(C)C(=O)Cn1cc(C(=O)Nc2ccc(-c3cn(C)c4ncnc(N)c34)cc2)c(=O)c(-c2ccc(F)cc2)c1`, the IC50 in data set [1] is 0.5 nM; with MKN-45, greater than 1000 nM; in data set [2], 18.4 nM; in the data set on BaF3, greater than 100 nM.
With `Cn1cc(-c2ccc(NC(=O)c3cn(CC4CCOCC4)cc(-c4ccc(F)cc4)c3=O)cc2F)c2c(N)ncnc21`, the IC50 is 0.8 nM in data set [1], 93.7 nM with MKN-45, 2.4 nM in data set [2] and less than 1 nM in the data set on BaF3.
Consider `Cn1cc(-c2ccc(NC(=O)c3cn(CC4CCOCC4)cc(-c4cccc(F)c4)c3=O)cc2)c2c(N)ncnc21`, for which the results for the IC50 in data set [1] and in data set [2] were 3 nM and 95.4 nM, respectively.
As to `CC(C)n1cc(C(=O)Nc2ccc(-c3cn(C)c4ncnc(N)c34)cc2)c(=O)c(-c2ccc(F)cc2)c1`, the IC50 in data set [1] was 0.4 nM; in the data set on MKN-45, 85.3 nM; in data set [2] it was 18.4 nM; in the data set on BaF3 it was less than 1 nM.
As to `Cn1cc(C(=O)Nc2ccc(-c3cn(C)c4ncnc(N)c34)cc2)c(=O)c(-c2ccc(F)cc2)c1`, the IC50 in data set [1] came to 5 nM; in data set [2] it was 24.5 nM.
Regarding `Cn1cc(-c2ccc(NC(=O)c3cn(CC4CCOCC4)cc(-c4ccc(F)cc4F)c3=O)cc2)c2c(N)ncnc21`, the IC50 is 0.8 nM in data set [1], 501 nM in the data set on MKN-45, 19.8 nM in data set [2] and less than 1 nM in the data set with BaF3.
Take `Cc1nc(N)c2c(-c3ccc(NC(=O)c4cn(CC5CCOCC5)cc(-c5ccc(F)cc5)c4=O)cc3)cn(C)c2n1`: the IC50 in data set [1] was 5.1 nM; in data set [2] it was 159 nM.
In the case of `Cn1cc(-c2ccc(NC(=O)c3cn(CC4CCCO4)cc(-c4ccc(F)cc4)c3=O)cc2)c2c(N)ncnc21` (configuration not stated), the values for the IC50 in data set [1] and in data set [2] were 1.2 nM and 3.1 nM, respectively.
Taken in the same sequence, the figures for `CCCn1cc(-c2ccc(NC(=O)c3cn(CC4CCOCC4)cc(-c4ccc(F)cc4)c3=O)cc2)c2c(N)ncnc21` were 1.8 nM and 5.1 nM.
`Cc1cc(-c2cn(C)c3ncnc(N)c23)ccc1NC(=O)c1cn(CC2CCOCC2)cc(-c2ccc(F)cc2)c1=O`: the IC50 in data set [1] came to 4 nM; in data set [2] it was 33.8 nM.
For `Cn1cc(-c2ccc(NC(=O)c3cn(CC4CCOCC4)cc(-c4ccc(F)cc4)c3=O)c(Cl)c2)c2c(N)ncnc21`, the IC50 in data set [1] amounted to 3.7 nM; in data set [2], 40.5 nM.
For the molecule `CN(C)CCn1cc(-c2ccc(NC(=O)c3cn(CC4CCOCC4)cc(-c4ccc(F)cc4)c3=O)cc2)c2c(N)ncnc21`, the half-maximal inhibitory concentration (IC50) in data set [1] amounted to 2.8 nM; in data set [2], 215 nM.
For `C[C@@H](Oc1cc(-c2cnn(C3CCNCC3)c2)cnc1N)c1c(Cl)ccc(F)c1Cl` [CRIZOTINIB], in the data set with MKN-45, it took 15 nM to reach half-maximal inhibition (IC50).
In the case of `COCCCn1cc(C(=O)Nc2ccc(-c3cn(C)c4ncnc(N)c34)cc2)c(=O)c(-c2ccc(F)cc2)c1`, the half-inhibitory concentration (IC50) in data set [1] was greater than 10 nM; in data set [2], 16.7 nM.
On to `Cn1cc(-c2ccc(NC(=O)c3cn(CC4CCOCC4)cc(-c4ccc(Cl)cc4)c3=O)cc2)c2c(N)ncnc21`, for which the IC50 was 0.2 nM in data set [1], 347 nM in the data set on MKN-45, 12.3 nM in data set [2] and less than 1 nM in the data set on BaF3.
In the case of `Nc1ncnc2[nH]cc(-c3ccc(NC(=O)c4cn(CC5CCOCC5)cc(-c5ccc(F)cc5)c4=O)cc3)c12`, the IC50 is 0.2 nM in data set [1], 77.9 nM in the data set with MKN-45, 4.4 nM in data set [2] and less than 1 nM with BaF3.
Consider `Cn1cc(-c2ccc(NC(=O)c3cn(CC4CCOCC4)cc(-c4ccccc4)c3=O)cc2)c2c(N)ncnc21`, for which the IC50 was 1 nM in data set [1], 318 nM with MKN-45, 20.6 nM in data set [2] and less than 1 nM in the data set with BaF3.
Taken in the same sequence, the figures for `Cn1cc(-c2ccc(NC(=O)c3cn(CC4CCOCC4)cc(-c4ccc(F)cc4)c3=O)c(F)c2)c2c(N)ncnc21` were 0.2 nM, 210 nM, 7.3 nM and less than 1 nM.
With `Cn1cc(-c2ccc(NC(=O)c3cn(C4CCOCC4)cc(-c4ccc(F)cc4)c3=O)cc2)c2c(N)ncnc21`, the IC50 in data set [1] is 1.1 nM; in data set [2], 13.1 nM.
With `Cn1cc(-c2ccc(NC(=O)c3cn(CC4CCOCC4)cc(-c4ccc(C(F)(F)F)cc4)c3=O)cc2)c2c(N)ncnc21`, the half-inhibitory concentration (IC50) was 0.4 nM in data set [1], 826 nM in the data set on MKN-45, 33.1 nM in data set [2] and less than 1 nM with BaF3.
With `Cn1cc(-c2ccc(NC(=O)c3cn(CC4CCOCC4)cc(-c4ccc(F)cc4)c3=O)cc2)c2c(N)ncnc21`, the IC50 in data set [1] was 0.1 nM; in the data set on MKN-45, 248 nM; in data set [2], 7.1 nM; with BaF3 it was less than 1 nM.
As for `Nc1ncnc2c1c(-c1ccc(NC(=O)c3cn(CC4CCOCC4)cc(-c4ccc(F)cc4)c3=O)cc1)cn2CCN1CCOCC1`, the values for the IC50 in data set [1] and in data set [2] were 2.7 nM and 17 nM, respectively.
With `Nc1ncnc2[nH]cc(-c3cc(F)c(NC(=O)c4cn(CC5CCOCC5)cc(-c5ccc(F)cc5)c4=O)cc3F)c12`, the half-life in data set [3] was 1.37 h. For the same molecule, the Tmax in data set [4] came out at 0.83 h. The IC50 was 0.4 nM in data set [1], 29.8 nM in the data set on MKN-45, 1.7 nM in data set [2] and less than 1 nM with BaF3. In data set [5], this molecule registered a Cmax of 330 ng/mL. Also, in data set [6], the AUC(0-inf) came to 385 ng·h/mL.
For `Cn1cc(-c2ccc(NC(=O)c3cn(CC4CCCCC4)cc(-c4ccc(F)cc4)c3=O)cc2)c2c(N)ncnc21`, the IC50 in data set [1] stood at 2.3 nM; in data set [2], 4.8 nM.
Turning to `Cn1cc(-c2cc(F)c(NC(=O)c3cn(CC4CCOCC4)cc(-c4ccc(F)cc4)c3=O)cc2F)c2c(N)ncnc21`, the IC50 in data set [1] was 0.5 nM; in the data set on MKN-45 it was 53.7 nM; in data set [2], 3.3 nM; in the data set on BaF3 it was less than 1 nM.
